Screening results: PubChem BioAssay, several laboratories
Apaf-1 inh = blocks human Apaf-1 apoptosome activity; 330,000 tested, 0.71% active; O14727; reconstituted apoptosome caspase-3 activity, DEVD-Rh110 fluorescence; inhibition, % at 20 µM; active means inhibition of at least 40% at 20 µM;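 further: plate controls were DMSO wells for no effect and DEVD-CHO caspase inhibitor wells for full effect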
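System – cell-free apoptosome with Apaf-1, procaspase-3 and caspase-9 · Buffer or medium – pH 7.5 Hepes buffer with CHAPS, BSA, DTT · Also added – cytochrome c with DEVD-Rh110 · Times – 30 min compound preincubation, 50 min activation, room temperature · Technique – Rh110 fluorescence intensity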
DTT redox prof = compounds producing H2O2 with reducing agent – biochemical, NIH compound library profiling, artefact control for MLSCN library redox annotation, primary screen; AID 878; DTT-dependent redox cycling H2O2, phenol red/HRP absorbance; 100% = 100 µM peroxide control, 0% = buffer; 200,000 tested, 0.03% active; activation, % at 10 µM;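 active means activation of at least 50% relative to the plate's high and low controls in the primary single-dose screen; inactive means activation below 50%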;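 further: compound incubated with DTT at 0.8 mM final as the reducing agent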
HKDC1 inh = inhibitors of human hexokinase HKDC1 | Q2TB90 | recombinant HKDC1, G6PDH/diaphorase resazurin coupled fluorescence | inhibition, % at 20 µM | 340,000 tested, 0.16% active;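 active means inhibition above about 35% when tested at 20 µM, limit read from the data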;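 further: plate controls were DMSO wells with enzyme for no effect and DMSO wells lacking enzyme for full effect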
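Material: recombinant HKDC1 hexokinase; Amount: HKDC1 at 5 µg/mL; Medium: Tris pH 8.0 buffer with MgCl2, Tween-20, BSA, BME; Schedule: 90 min reaction incubation at room temperature, dark; Technique: coupled resazurin fluorescence, excitation 525 nm, emission 613 nm.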
GSTO1 counter = GSTO1 inhibition, counter-screen for RBBP9 inhibitors. P78417. AID 1974. recombinant GSTO1, activity-based probe fluorescence polarization. inhibition, % at 5.96 µM. 300,000 tested, 1.1% active;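 active means inhibition above the campaign mean inhibition plus 3 SD, cut at about 35% in these data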;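 further: 0% = GSTO1-1 with DMSO and 100% = wells lacking GSTO1-1 enzyme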
Target sequence (P78417 whole entry, looked up): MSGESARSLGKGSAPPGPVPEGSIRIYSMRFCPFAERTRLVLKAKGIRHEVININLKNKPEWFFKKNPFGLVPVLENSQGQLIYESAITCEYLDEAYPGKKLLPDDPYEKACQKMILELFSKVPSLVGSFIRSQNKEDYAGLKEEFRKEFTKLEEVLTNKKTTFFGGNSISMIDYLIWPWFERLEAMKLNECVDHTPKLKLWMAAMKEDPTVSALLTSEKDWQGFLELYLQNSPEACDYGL
SUMO HTRF inh = SUMOylation inhibition. P63279. HTRF SUMOylation assay, SAE1/SAE2 + UBC9, in vitro. inhibition, % at 35 µM. 290,000 tested, 0.36% active; in the data active means inhibition above about 50%, passing the limit was not always enough; inconclusive means no clear call, values can overlap the other calls
Target sequence (P63279 whole entry, looked up): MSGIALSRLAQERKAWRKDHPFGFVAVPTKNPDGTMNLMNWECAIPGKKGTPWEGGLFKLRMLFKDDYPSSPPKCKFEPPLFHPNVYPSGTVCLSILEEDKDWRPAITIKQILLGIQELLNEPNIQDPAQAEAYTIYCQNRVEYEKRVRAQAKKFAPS
GSTO1 confirm = confirmation of human GSTO1 inhibitors | shares compounds with GSTO1 counter | recombinant GSTO1, probe fluorescence polarization | inhibition, % at 5.96 µM | 2,400 tested, 54% active;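 active means inhibition above the primary screen's cutoff, its mean inhibition plus 3 SD, cut at about 35% in these data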;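 further: loss of polarization as inhibitors block binding of rhodamine sulfonate ester activity probe; 0% = GSTO1 with DMSO and 100% = wells lacking GSTO1 enzyme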
GSTO1 ABPP inh = blocks recombinant human glutathione S-transferase omega 1; AID 463110; shares compounds with GSTO1 counter; recombinant GSTO1, gel ABPP SE-Rh probe fluorescence; inhibition, % at 1 µM; 130 tested, 30% active;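 active means inhibition of the enzyme GSTO1 above about 75%, limit read from the data; inactive means inhibition below that limit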
Apaf-1 inh conf2 = Apaf-1 inhibition, single-dose confirmed. AID 504614. 1,800 tested, 25% active. shares compounds with Apaf-1 inh. inhibition, % at 20 µM. reconstituted apoptosome, caspase-3 DEVD-Rh110 fluorescence;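 active means mean inhibition of at least 40% at 20 µM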;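 further: plate controls were DMSO wells for no effect and DEVD-CHO caspase inhibitor control wells for full effect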
Rh110 interf inh = counter-screen for Apaf-1 inhibitors: fluorescence interference | shares compounds with Apaf-1 inh | Rh110 fluorescence interference, quenched caspase reaction | activation (fluorescence interference), % at 20 µM | 1,800 tested, under 10 active;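 active means signal rise of 40% or more at 20 µM, treated as a fluorescence artifact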
Apaf1 inh interf = shows fluorescence interference in the Apaf-1 inhibitor assay format. shares compounds with Apaf-1 inh. fluorescence interference counterscreen, Apaf-1 assay format. IC50, µM. 460 tested, under 10 active; call rule not given here
HKDC1 act conf = confirmation of human HKDC1 activators; 740 tested, 14% active; shares compounds with HKDC1 inh; recombinant HKDC1, G6PDH/diaphorase resazurin fluorescence; hits give low values; AID 504708; inhibition, % at 20 µM;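 active means inhibition at or below a set negative limit, negative inhibition meaning the enzyme was activated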
* = called active by the depositor. An excerpt weighted towards active compounds, which were near 1.4% of everything screened.

`CC1CC2(CCCCC2)N2C(=O)C(=O)c3cccc1c32` (configuration not stated) gave Apaf-1 inh 41.0*, DTT redox prof -4.1, HKDC1 inh 29.1, GSTO1 counter 2.6, SUMO HTRF inh -10.4, Apaf-1 inh conf2 40.7*, Rh110 interf inh 4.6 and Apaf1 inh interf >100.
Screening C#CCOCCOCCOCCNc1nc(N2CCN(C(=O)[C@H](CCCCN)n3cc([C@@H](N)CC(N)=O)nn3)CC2)nc(N2CCN(C(=O)[C@H](CCCCN)n3cc([C@@H](N)CC(N)=O)nn3)CC2)n1 returned Apaf-1 inh 55.2*, HKDC1 inh -5.1, Apaf-1 inh conf2 5.5 and Rh110 interf inh 3.4.
Screening Cc1cc(C(=O)CCl)c(C)n1CCc1ccccc1 returned Apaf-1 inh 9.8, DTT redox prof 0.0, HKDC1 inh 23.8, GSTO1 counter 79.1*, SUMO HTRF inh 5.0 and GSTO1 confirm 97.2*.
`CCOC(=O)c1c(CC(C)C)csc1NC(=O)C(C)C` gave Apaf-1 inh 14.9, DTT redox prof 1.8, HKDC1 inh 4.8, GSTO1 counter 1.9 and SUMO HTRF inh -21.4.
Screening COC(=O)C1=C(C)N(Cc2ccccc2)C(=NCc2ccc(OC)cc2)N[C@H]1c1cccc(F)c1 returned Apaf-1 inh 55.6*, HKDC1 inh 0.0, GSTO1 counter 8.9, SUMO HTRF inh 2.4, Apaf-1 inh conf2 11.0 and Rh110 interf inh 8.6.
For CC(OC(=O)CCCN=C1NS(=O)(=O)c2ccccc21)C(=O)Nc1ccc(F)cc1Cl (configuration not stated) the results were Apaf-1 inh 1.4, HKDC1 inh -5.4 and GSTO1 counter -0.3.
`CC1=C/C(=N\OS(=O)(=O)c2ccccc2)C(C)=CC1=O` gave Apaf-1 inh -3.1, DTT redox prof -0.6, HKDC1 inh 17.6, GSTO1 counter 25.2 and SUMO HTRF inh 4.7.
For Cc1cc2c3c(c1)C(C)CC(C)(C)N3C(=O)C2=O (configuration not stated) the results were Apaf-1 inh 1.9, DTT redox prof 1.0, HKDC1 inh -7.5, GSTO1 counter 9.2 and SUMO HTRF inh 28.5.
For CC(=O)NN1C(=O)/C(=C\c2ccc(Br)o2)SC1=S the results were Apaf-1 inh 14.6, DTT redox prof 0.6, HKDC1 inh -0.1, GSTO1 counter 69.3*, SUMO HTRF inh 41.3 and GSTO1 confirm 78.5*.
Cn1c(=O)c2ccccc2n(Cc2ccccc2Cl)c1=O was read as Apaf-1 inh 0.7, HKDC1 inh 5.6, GSTO1 counter 9.0 and SUMO HTRF inh -20.4.
CC1CC(=O)N(CC(=O)NCc2ccc(F)cc2)c2ccccc2S1(=O)=O (configuration not stated) was read as Apaf-1 inh -2.7, HKDC1 inh -2.4, GSTO1 counter 0.8 and SUMO HTRF inh 16.1.
COC(=O)C1=C(C)N(Cc2ccccc2)C(=NCc2ccc3c(c2)OCO3)N[C@H]1c1ccccc1 was read as Apaf-1 inh 44.5*, HKDC1 inh 0.5, Apaf-1 inh conf2 18.9 and Rh110 interf inh 21.8.
For COc1cc2c(cc1OC)C(c1cc(Br)ccc1F)N(C(=O)CCl)CC2 (configuration not stated) the results were Apaf-1 inh 9.1, HKDC1 inh 37.8*, GSTO1 counter 85.5*, SUMO HTRF inh 0.0, GSTO1 confirm 96.1*, GSTO1 ABPP inh 87.0* and HKDC1 act conf 19.3.
`CC#CC#Cc1cccc(=O)o1` gave HKDC1 inh -1.2, GSTO1 counter 81.5*, SUMO HTRF inh 19.2 and GSTO1 confirm 79.9*.
`Cc1cc(C(=O)N/N=C/c2ccc([N+](=O)[O-])o2)c(C)o1` gave Apaf-1 inh 16.5, HKDC1 inh -4.3, GSTO1 counter 38.1*, SUMO HTRF inh 19.4 and GSTO1 confirm 6.8.
COc1cccc(CN2CC(C(=O)NC3CCC3)CCC2=O)c1 (configuration not stated) was read as Apaf-1 inh -6.3, HKDC1 inh -2.2, GSTO1 counter 0.4 and SUMO HTRF inh 9.3.
For Cc1ccc(-c2noc(CSc3nnnn3C3CCCCC3)n2)cc1 the results were Apaf-1 inh 16.4, DTT redox prof -0.6, HKDC1 inh -2.5, GSTO1 counter 39.6*, SUMO HTRF inh -5.1 and GSTO1 confirm 32.6.
`COc1cccc(CNC23CC4CC(CC(C4)C2)C3)c1OCc1ccccc1` gave Apaf-1 inh -21.5, DTT redox prof -0.5, HKDC1 inh -6.9, GSTO1 counter 4.5 and SUMO HTRF inh 1.6.
`COc1ccc(C2Nc3cccc4cccc(c34)N2)cc1Br` gave Apaf-1 inh 17.2, HKDC1 inh 11.1, GSTO1 counter 32.4 and SUMO HTRF inh -1.4.
Screening CCCCCOC(=O)Cn1c(=O)oc2ccccc21 returned Apaf-1 inh 2.0, DTT redox prof -0.4, HKDC1 inh -3.8, GSTO1 counter 6.0 and SUMO HTRF inh -8.3.
Screening COC(=O)\C(C(C)=O)=C(/C=C/C=C/C=C/N(C)C)N(C)C returned Apaf-1 inh -15.3, DTT redox prof -7.6, HKDC1 inh 7.7, GSTO1 counter 37.6*, SUMO HTRF inh 26.4 and GSTO1 confirm -43.8.
`O=C(CCl)NNC(=O)c1c(O)c2ccccc2[nH]c1=O` gave Apaf-1 inh -17.0, HKDC1 inh -1.9, GSTO1 counter 88.7*, SUMO HTRF inh 20.6 and GSTO1 confirm 96.9*.
CC1(C)CC(=O)c2c(-c3cccnc3)n[nH]c2C1 was read as Apaf-1 inh 43.3*, DTT redox prof -0.1, HKDC1 inh -6.8, GSTO1 counter -1.0, SUMO HTRF inh 11.9, Apaf-1 inh conf2 8.9 and Rh110 interf inh 1.3.
